Reference: ChEMBL document CHEMBL1159121, “Synthesis, in vitro structure-activity relationship, and in vivo studies of 2-arylthiazolidine-4-carboxylic acid amides as anticancer agents” (Bioorg Med Chem, 2010)
pEC50, pIC50: −log10 of the molar value. Calls of active or inactive are those of the source. The rule behind the calls is not given here.

Legend:
[1] = target: T1, Lysophosphatidic acid receptor 1 (Homo sapiens, UniProt Q92633); test: Agonist activity at LPA1 expressed in human chem1 cells assessed as intracellular calcium mobilization by FLIPR assay; assay type: functional, cell-based
Summary of the method: (§1)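 Chem-1 cells stably transfected with LPA1, LPA3 or LPA5, kept in DMEM/10% FBS; Fluo-4 NW loaded. Compound added as an eight-point fourfold serial dilution (top 10 μM), then incubated 10 min at 25 °C. Ca2+ flux read for 180 s on FLIPR, expressed as percentage activation.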

[2] = Cytotoxicity against human fibroblasts after 48 hrs by SRB assay; assay type: cell-based; details: Fibroblast
Summary of the method: (§2)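 Melanoma lines and control fibroblasts grown at 37 °C, 5% CO2, then exposed to a wide concentration range for 48 h in round-bottom 96-well plates. Fixed with 10% TCA, stained with SRB, protein read at 560 nm. IC50 (50% growth inhibition versus untreated) obtained by nonlinear regression.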

LNCaP = test: Antiproliferative activity against human LNCAP cells after 96 hrs by SRB assay; assay type: functional, cell-based
Summary of the method: (§3)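 Prostate lines in RPMI1640/10% FBS; RH7777 in DMEM/10% FBS. Cells TCA-fixed, stained with 0.4% SRB, absorbance read at 540 nm. IC50 from nonlinear regression of % survival against concentration.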

RH7777 [3] = test: Selectivity ratio of IC50 for rat RH7777 cells to IC50 for human prostate cancer cells
Summary of the method: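 Ratio of RH7777 IC50 to the mean IC50 over four prostate lines (DU 145, PC-3, LNCaP, PPC-1). Prostate lines grown in RPMI1640/10% FBS and RH7777 in DMEM/10% FBS. Read by SRB (0.4%) at 540 nm; IC50 by nonlinear regression.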

[4] = Antiproliferative activity against human WM164 cells after 48 hrs by SRB assay; assay type: functional, cell-based; details: WM164, 48 h; summary of the method: as §2
A-375 = test: Antiproliferative activity against human A375 cells after 48 hrs by SRB assay; assay type: functional, cell-based; details: A-375, 48 h; summary of the method: as §2
[5] = Selectivity ratio of IC50 for human fibroblasts to IC50 for human melanoma cells; assay type: ADME; details: human fibroblasts and human melanoma cells, read-out: Ratio IC50
PPC-1 = test: Antiproliferative activity against human PPC1 cells after 96 hrs by SRB assay; assay type: functional, cell-based; details: PPC-1, 96 h; summary of the method: as §3
RH7777 [6] = test: Cytotoxicity against rat RH7777 cells after 96 hrs by SRB assay; assay type: cell-based; details: RH7777, 96 h; summary of the method: as §3
DU-145 = test: Antiproliferative activity against human DU145 cells after 96 hrs by SRB assay; assay type: functional, cell-based; details: DU-145, 96 h; summary of the method: as §3
[7] = Antiproliferative activity against mouse B16-F1 cells after 48 hrs by SRB assay; assay type: functional, cell-based; details: B16-F1, 48 h; summary of the method: as §2
PC-3 = test: Antiproliferative activity against human PC3 cells after 96 hrs by SRB assay; assay type: functional, cell-based; details: PC-3, 96 h
[8] = target: T2, Lysophosphatidic acid receptor 3 (Homo sapiens) (UniProt Q9UBY5); test: Agonist activity at LPA3 expressed in human chem1 cells assessed as intracellular calcium mobilization by FLIPR assay; assay type: functional, cell-based; summary of the method: as §1
T2 sequence (whole entry): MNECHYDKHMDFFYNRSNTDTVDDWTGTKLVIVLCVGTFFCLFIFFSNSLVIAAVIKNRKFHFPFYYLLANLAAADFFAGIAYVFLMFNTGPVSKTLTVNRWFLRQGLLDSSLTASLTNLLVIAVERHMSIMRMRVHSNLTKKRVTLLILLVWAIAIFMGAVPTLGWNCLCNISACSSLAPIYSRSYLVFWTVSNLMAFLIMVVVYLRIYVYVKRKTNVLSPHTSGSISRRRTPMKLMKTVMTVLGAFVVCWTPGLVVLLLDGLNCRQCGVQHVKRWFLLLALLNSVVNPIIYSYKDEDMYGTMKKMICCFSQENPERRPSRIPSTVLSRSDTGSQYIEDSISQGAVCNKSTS

[9] = target: Lysophosphatidic acid receptor 5 (Homo sapiens) (UniProt Q9H1C0); test: Agonist activity at LPA5 expressed in human chem1 cells assessed as intracellular calcium mobilization by FLIPR assay; assay type: functional, cell-based; summary of the method: as §1
[10] = target: T1, Lysophosphatidic acid receptor 1; test: Antagonist activity at LPA1 expressed in human chem1 cells assessed as effect on intracellular calcium mobilization by FLIPR assay; assay type: functional, cell-based
Summary of the method: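 LPA1-, LPA3- or LPA5-transfected Chem-1 cells, Fluo-4 NW loaded, preincubated 10 min at 25 °C with compound. Dilution series was eight-point, fourfold, top final concentration 10 μM. […] FLIPR Ca2+ signal read for 180 s, percentage inhibition calculated; 50% inhibition was taken as antagonism.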

T1 sequence (Q92633 whole entry): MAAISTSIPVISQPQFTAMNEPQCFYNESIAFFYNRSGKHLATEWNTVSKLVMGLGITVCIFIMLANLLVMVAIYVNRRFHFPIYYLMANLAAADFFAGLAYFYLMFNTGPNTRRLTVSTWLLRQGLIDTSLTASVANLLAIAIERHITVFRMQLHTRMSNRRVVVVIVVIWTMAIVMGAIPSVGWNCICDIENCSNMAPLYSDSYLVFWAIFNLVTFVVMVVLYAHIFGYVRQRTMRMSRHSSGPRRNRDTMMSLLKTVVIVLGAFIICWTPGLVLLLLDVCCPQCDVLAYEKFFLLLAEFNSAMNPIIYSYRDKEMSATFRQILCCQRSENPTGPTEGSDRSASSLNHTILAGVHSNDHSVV
Sequence of Lysophosphatidic acid receptor 5 (Homo sapiens) (Q9H1C0 whole entry): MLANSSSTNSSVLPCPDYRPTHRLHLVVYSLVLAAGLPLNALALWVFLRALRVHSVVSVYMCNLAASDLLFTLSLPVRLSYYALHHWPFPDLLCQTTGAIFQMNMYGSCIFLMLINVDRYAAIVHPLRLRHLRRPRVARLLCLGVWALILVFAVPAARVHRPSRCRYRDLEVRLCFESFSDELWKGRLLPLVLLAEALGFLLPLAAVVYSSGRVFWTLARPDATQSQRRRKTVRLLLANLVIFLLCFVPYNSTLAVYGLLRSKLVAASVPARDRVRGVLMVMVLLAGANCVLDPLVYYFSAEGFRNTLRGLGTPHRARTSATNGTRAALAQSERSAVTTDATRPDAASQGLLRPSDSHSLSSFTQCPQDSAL

Row | SMILES | pEC50 [1] | pIC50 [2] | pIC50 (LNCaP) | Ratio IC50 (RH7777 [3]) | pIC50 [4] | pIC50 (A-375) | selectivity ratio [5] | pIC50 (PPC-1) | pIC50 (RH7777 [6]) | pIC50 (DU-145) | pIC50 [7] | pIC50 (PC-3) | Activity [8] | Activity [1] | Activity [9] | pIC50 [10]
1 | CCCCCCCC/C=C\CCCCCCCC(=O)OC[C@@H](O)COP(=O)(O)O [LYSOPHOSPHATIDIC ACID] | 7.51 | – | – | – | – | – | – | – | – | – | – | – | – | – | – | –
2 | CC(=O)Nc1ccc(C2N[C@H](C(=O)Nc3ccc4cc5ccccc5cc4c3)CS2)cc1 (mixture of isomers) | – | 4.87 | 5.77 | 2.5 | 5.85 | 5.51 | 4 | 6.15 | 5.59 | 6.05 | 5.25 | 6.10 | – | – | – | –
3 | CCCCCCCCCCCCCCCCNC(=O)[C@@H]1CSC(c2ccc(NC(C)=O)cc2)N1C(C)=O (mixture of isomers) | – | 4.24 | 4.97 | 1.3 | 4.69 | 4.90 | 3.6 | 5.17 | 4.89 | 4.83 | 4.82 | 5.05 | – | – | – | –
4 | Cc1noc(-c2ccc(CSCCC(=O)O)cc2)c1NC(=O)OC(C)c1ccccc1Cl (configuration not stated) | – | – | – | – | – | – | – | – | – | – | – | – | inactive | inactive | inactive | 7.34
5 | CCCCCCCCC/C=C/CCCCCCCNC(=O)[C@@H]1CSC(c2cc(OC)c(OC)c(OC)c2)N1 (mixture of isomers) | – | 5.40 | 6.22 | 9.1 | 5.96 | 5.74 | 2 | 6.52 | 5.17 | 6.05 | 5.49 | 5.92 | – | – | – | –
6 | CCCCCCCCCCCCCCCCNC[C@@H]1CSC(c2ccccc2)N1 (mixture of isomers) | – | 4.22 | 5.41 | 1.9 | 5.31 | 4.89 | 8 | 5.60 | 5.21 | 5.51 | 5.33 | 5.47 | – | – | – | –
7 | CCCCCCCCCCCCCCCCCCNC(=O)[C@@H]1CSC(c2ccc(OC)c(OC)c2)N1 (mixture of isomers) | – | 4.69 | 5.62 | 3.7 | 5.57 | 5.16 | 2.5 | 6.05 | 4.93 | 5.26 | 4.84 | 5.39 | – | – | – | –
8 | CCCCCCCCCCCCCCCCNC(=O)[C@@H]1CSC(c2ccc(N(C)C)cc2)N1 (mixture of isomers) | – | 4.68 | 5.85 | 3.6 | 5.82 | 5.74 | 6.3 | 6.40 | 5.00 | 5.49 | 5.17 | 5.22 | – | – | – | –
9 | CCCCCCCCCCCCCCCCNC(=O)[C@@H]1CSC(c2cccc(NC(C)=O)c2)N1 (mixture of isomers) | – | 5.20 | 5.85 | 3.4 | 5.96 | 5.82 | 3.9 | 6.30 | 5.31 | 5.64 | 5.66 | 5.80 | – | – | – | –
